Source: PubChem BioAssay
In the library only some 4.1% were active in any assay of this set; here they are far more common.
KCC2 mod: KCC2 cotransporter modulators, thallium flux, primary screen, cell-based, HEK293 KCC2, FluoZin-2 fluorescence, MLSMR; Solute carrier family 12 member 5 (Homo sapiens), Q9H2X9; KCC2 cells, thallium flux FluoZin-2 fluorescence; B-score of Tl+ flux slope (higher = more flux/activation; lower = inhibition) at 10 µM; actives 2.2% (n = 190,000); AID 1456, 2008;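 active = thallium flux slope and its plate-corrected score both differing from the plate sample mean at a set confidence after two filtering rounds, in either direction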;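 note: slope of fluorescence scaled to starting intensity during 10 to 20 s after thallium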
KCNQ1 act: potentiators or activators of KCNQ1 channel, primary screen, cell-based, thallium flux, high-throughput; actives 0.35% (n = 310,000); CHO-K1 KCNQ1, thallium flux FluxOR fluorescence; hits give high values; AID 2648, 2010; Potassium voltage-gated channel subfamily KQT member 1 (Homo sapiens), P51787; B-score at 10 µM;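 active = fluorescence ratio B-score, a plate-corrected score, at least three library SD, with initial intensity B-score within 5 SD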
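System: CHO-K1 cells stably expressing KCNQ1 / Medium: assay buffer for compound exposure, DMSO matched across wells / Reagent: thallium- and potassium-containing depolarizing buffer / Compound: one concentration, matched DMSO / Incubation: 20 min compound pretreatment at room temperature / Measured by: kinetic FluxOR fluorescence, 10 s baseline plus 110 s post-stimulus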
KCNK3 block: human KCNK3 channel inhibitors, primary screen, CHO cells, FluxOR thallium flux, B-score; Potassium channel subfamily K member 3 (Homo sapiens), O14649; FluxOR fluorescence; hits give low values; B-score at 10 µM; actives 0.84% (n = 340,000); AID 602410, 2012;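 active = B-score under library mean minus 4 SD, starting fluorescence ratio at most library mean plus 5 SD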;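 note: more negative B-score means stronger inhibition of thallium flux through KCNK3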
KCNQ1 inh: inhibitors of human KCNQ1 channel, primary screen, cell-based, thallium flux, high-throughput | Potassium voltage-gated channel subfamily KQT member 1 (Homo sapiens), P51787 | CHO-K1 KCNQ1, FluxOR thallium flux fluorescence; hits give high values | B-score at 10 µM | actives 1.3% (n = 310,000) | AID 2642, 2010;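 active = compounds whose thallium flux B-score, printed positive for inhibition, exceeds three library SD while starting fluorescence stays within three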;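 note: channel opened by potassium depolarization with thallium stimulus after 20 min compound exposure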
KCNK9 block: KCNK9 potassium channel inhibitors, primary screen, HEK293 cells, thallium flux | FluxOR thallium flux fluorescence; hits give low values | actives 1.2% (n = 310,000) | B-score at 10 µM | Potassium channel subfamily K member 9 (Homo sapiens), Q9NPC2 | AID 488922, 2010;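 active = ratio B-score over 3 SD below the library mean, with starting fluorescence within 5 SD of its mean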;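 note: negative B-score means less thallium flux so channel inhibition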
Target sequence (Q9NPC2 whole entry, looked up): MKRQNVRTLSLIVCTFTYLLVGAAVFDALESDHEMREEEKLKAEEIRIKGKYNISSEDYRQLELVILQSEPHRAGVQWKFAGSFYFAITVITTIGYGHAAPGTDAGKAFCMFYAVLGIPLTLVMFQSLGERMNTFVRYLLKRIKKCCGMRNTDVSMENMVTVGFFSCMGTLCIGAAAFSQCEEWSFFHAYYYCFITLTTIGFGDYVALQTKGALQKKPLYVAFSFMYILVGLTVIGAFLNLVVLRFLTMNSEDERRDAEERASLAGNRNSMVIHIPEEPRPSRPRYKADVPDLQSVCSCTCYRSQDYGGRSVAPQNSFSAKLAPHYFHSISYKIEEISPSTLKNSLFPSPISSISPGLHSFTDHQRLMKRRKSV
hERG rescue: hERG rescue from dofetilide block, primary screen, cell-based, CHO-hERG, FluxOR thallium flux, dofetilide IC70. AID 1511, 2009. actives 0.51% (n = 310,000). activation (rescue from dofetilide block), less the hit threshold, % at 10 µM. dofetilide IC70 present. Voltage-gated inwardly rectifying potassium channel KCNH2 (Homo sapiens), Q12809;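 active = activation above the mean of controls blocked by dofetilide plus 5 SD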;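 note: thallium influx through hERG after potassium depolarization seen as dye fluorescence rise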
KCC2 sec1: KCC2 modulators in sodium-free buffer, confirmation, cell-based, HEK293 KCC2, thallium flux, secondary assay | normalised thallium flux (F/F0 slope) at 10 µM | FluoZin2 fluorescence; hits give high values | actives 15% (n = 3,700) | shares compounds with KCC2 mod;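 active = thallium flux slope above the same plate's solvent-only control mean plus 3 SD; inconclusive = the two replicate wells disagree; inactive = no significant difference from solvent-only control wells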
KCC2 bumet counter: thallium flux persisting under bumetanide in KCC2 cells, confirmation, counter-screen for KCC2 modulator project, cell-based, HEK293 KCC2, FluoZin2, secondary assay 3. shares compounds with KCC2 mod. HEK293-KCC2 + bumetanide/ouabain; hits give high values. normalized thallium flux at 10 µM. actives 49% (n = 3,700);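 active = thallium entry rate above the same plate's blocked-transporter control wells by more than 3 SD; inconclusive = the two repeat wells disagree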;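 note: raw slope of fluorescence over initial fluorescence between 10 and 20 s after thallium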
KCC2 secondary2: KCC2 modulators without ouabain present, confirmation, cell-based, HEK293 KCC2, thallium flux, FluoZin2, secondary assay 2; actives 23% (n = 3,700); normalized thallium flux at 10 µM; shares compounds with KCC2 mod; thallium flux FluoZin2 fluorescence; actives lie on both sides; F/F0 rise rate, 10–20 s post-thallium;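 active = thallium flux slope more than 3 SD above or below the plate's solvent-only control mean, mostly below; inconclusive = the two repeat wells disagreed; inactive = no significant shift from solvent-only controls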;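 note: raw slope with 0.1% DMSO as baseline and bumetanide as block control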
HEK293 Tl flux: thallium flux modulation in parental HEK cells, confirmation, counter-screen for KCC2 modulator project, cell-based, counterscreen 1. shares compounds with KCC2 mod. HEK293 parental cells, thallium flux FluoZin2, ouabain; baseline-ratio fluorescence slope, 10–20 s after thallium. thallium flux rate (normalised fluorescence) at 10 µM. actives 46% (n = 3,700). AID 1716, 2009;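 active = thallium flux rate significantly above the same plate's solvent-only control wells, beyond their mean plus 3 SD; inconclusive = the two replicate wells gave conflicting results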
KCC2 retest ouab: KCC2 inhibitors and activators, ouabain retest, confirmation, HEK-KCC2 cells. raw Tl+ flux slope (below DMSO = inhibition, above = activation) at 10 µM. actives 48% (n = 3,700). shares compounds with KCC2 mod. AID 1717, 2009. HEK293-KCC2, thallium flux FluoZin2 fluorescence; bidirectional: low = inhibitor, high = activator;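 active = thallium flux slope beyond 3 SD from same-plate DMSO control mean in most replicates, usually higher, sometimes lower; inconclusive = repeat tests gave conflicting results; inactive = no significant difference from controls in most replicates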;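 note: slope of initial-normalized fluorescence between seconds 10 and 20 after thallium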
HEK counter2: native HEK Tl+ uptake effects, second counter-screen – HEK cells, counterscreen 2, counter-screen for KCC2 modulator project, confirmation | shares compounds with KCC2 mod | HEK293 parental, thallium flux FluoZin-2 fluorescence slope | thallium flux slope at 10 µM | actives 33% (n = 3,700) | AID 1718, 2009;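 active = thallium flux slope above the same plate's solvent-control mean plus 3 SD in both duplicate wells; inconclusive = duplicate wells that disagreed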;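 note: run without ouabain in cells lacking the KCC2 cotransporter; slope of fluorescence scaled to its starting value between 10 and 20 s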
KCNK9 inh conf: KCNK9 potassium channel inhibitors, confirmation, HEK293 cells, thallium flux, duplicate | shares compounds with KCNK9 block | FluxOR thallium flux fluorescence | inhibition, % at 10 µM | actives 43% (n = 4,900);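 active = thallium signal inhibited by more than 5 SD of the compound-free buffer control wells, on both duplicate plates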;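 note: 0% = assay buffer control wells without compound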
Kir21 sel: mouse Kir2.1 channel inhibition, confirmation, selectivity assay for KCNK9 modulator project, cell-based, HEK293, thallium flux; shares compounds with KCNK9 block; Kir2.1 cells, FluxOR thallium flux fluorescence; inhibition, % at 10 µM; actives 4% (n = 4,900); AID 492993, 2010;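 active = thallium signal drop more than 5 SD beyond the mean of the no-compound control wells, seen in both duplicate plates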;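 note: signal is fluorescence rise after thallium addition divided by baseline fluorescence; plate controls were assay buffer only for no effect and full block by chlorpromazine control for full effect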
Target sequence (P35561 whole entry, looked up): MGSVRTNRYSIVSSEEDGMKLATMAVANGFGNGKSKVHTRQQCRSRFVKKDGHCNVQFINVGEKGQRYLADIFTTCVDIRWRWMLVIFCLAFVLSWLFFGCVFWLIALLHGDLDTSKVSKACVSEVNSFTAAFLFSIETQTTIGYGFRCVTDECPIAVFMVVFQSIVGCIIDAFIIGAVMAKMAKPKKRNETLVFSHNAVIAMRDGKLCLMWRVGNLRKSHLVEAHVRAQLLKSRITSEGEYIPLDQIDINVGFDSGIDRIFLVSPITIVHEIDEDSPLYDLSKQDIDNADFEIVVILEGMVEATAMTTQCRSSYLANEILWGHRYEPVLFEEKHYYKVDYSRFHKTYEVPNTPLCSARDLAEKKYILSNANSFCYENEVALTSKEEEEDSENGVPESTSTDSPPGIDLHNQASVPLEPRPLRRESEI
KCNK9 uninduced: thallium flux in non-induced HEK293 cells, confirmation, counter-screen for KCNK9 inhibitor project, cell-based, second counter screen, non-induced KCNK9-HEK293; FluxOR thallium flux; inhibition, % at 10 µM; shares compounds with KCNK9 block; actives 40% (n = 4,900);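 active = thallium signal drop beyond 5 SD of the untreated control mean, on both duplicate plates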;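 note: plate controls were buffer only IC0 wells for no effect and SID17386958 at its maximal inhibitory level for full effect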
Numbers without * were called inactive; i = inactive; ? = inconclusive; . = not tested or not shown.

SMILES	KCC2 mod	KCNQ1 act	KCNK3 block	KCNQ1 inh	KCNK9 block	hERG rescue	KCC2 sec1	KCC2 bumet counter	KCC2 secondary2	HEK293 Tl flux	KCC2 retest ouab	HEK counter2	KCNK9 inh conf	Kir21 sel	KCNK9 uninduced
Cc1ccsc1C(=O)OCC(=O)N1C(C)CCCC1C (configuration not stated)	.	.	i	.	.	.	.	.	.	.	.	.	.	.	.
COc1ccc(C)cc1NC(=O)CN(C)S(=O)(=O)c1cnc[nH]1	.	i	i	i	i	1	0.01	0.0072	0.035	0.0077	0.023	?	.	.	.
CCOc1cccc(C(=O)NC(=S)Nc2ccc3c(c2)OCCO3)c1	7.4*	i	i	i	i	-6	0.018	0.012*	0.032	0.012*	0.019	0.014*	i	i	i
CSCC(=O)Nc1ccc(F)c(Cl)c1	-0.1	i	i	i	i	-7	.	.	.	.	.	.	i	i	i
COC(=O)c1c(NS(=O)(=O)c2ccc3ccccc3c2)sc2c1CCCC2	27*	33*	i	i	i	17*	0.0071	0.065*	0.058*	0.057*	0.057*	0.039*	i	i	i
CCOc1ccc(/C=C2\SC(=S)N(NS(=O)(=O)c3ccc(C)cc3)C2=O)cc1OC	24*	i	i	i	i	-18	0.0065	0.039*	0.029	0.021*	?	0.014*	i	i	i
CN1C(=O)C2(Nc3ccccc3-c3nc4ccccc4n32)c2ccccc21 (configuration not stated)	-0.81	i	i	i	i	-5	.	.	.	.	.	.	.	.	.
CNC(=O)C1CC(=O)N(Cc2ccccc2)C(=Nc2ccc(OC)cc2)S1 (configuration not stated)	.	i	i	i	i	-5	?	0.0045	0.029	0.0075	0.019	0.01	.	.	.
CCSc1nc2c(sc3ccccc32)c(=O)n1C(C)C	24*	13*	i	i	-11*	6.1*	0.038*	0.12*	0.042*	0.055*	0.054*	0.021*	46%*	i	i
Cc1ccc(-c2nn(-c3ccccc3)cc2/C=N/n2c(-c3cccs3)n[nH]c2=S)cc1	4.6*	i	i	i	i	-8	0.011	0.0094*	0.03	0.018*	0.021	0.012	i	i	i
Brc1ccccc1-c1nnc2sc(Cc3ccccc3)nn12	-4.1*	i	i	i	-15*	-5	0.0069	0.0047	?	?	0.013*	0.0095	36%*	i	26%*
O=C(Cc1c(F)c(F)c(F)c(F)c1F)Nc1nc(-c2ccccc2)cs1	.	i	i	i	i	-10	.	.	.	.	.	.	.	.	.
O=C(CN1C(=O)S/C(=C\C=C\c2ccccc2)C1=O)Nc1ccccc1C(=O)O	-5.9*	i	i	i	i	-7	0.0072	0.0067	?	?	0.014*	0.01	i	i	i
CC(C1CC2CCC1C2)n1c(-c2cccs2)n[nH]c1=S (configuration not stated)	72*	i	i	i	-11*	-4	0.019	0.082*	0.042*	0.034*	0.041*	0.032*	54%*	i	i
COc1ccccc1NC(=S)NC(=O)C(C)(C)C	0.06	i	i	i	i	-5	.	.	.	.	.	.	i	i	i
Cc1cc(Br)ccc1-n1[nH]c(C)c(C=Nc2cccc3nsnc23)c1=O	16*	i	i	i	i	-6	0.011	0.043*	0.029	0.017*	0.04*	?	i	i	i
CC1CCCN(C(=O)COC(=O)Cc2c(F)cccc2Cl)C1 (configuration not stated)	.	i	i	i	i	-4	.	.	.	.	.	.	.	.	.
O=C(N/N=C/c1cc([N+](=O)[O-])cc(Br)c1O)C12CC3CCC(CC(C3)C1)C2	8.3*	25*	i	i	i	-22	0.0087	0.017*	0.033	0.012*	?	?	i	i	i
